By Km is commonly meant the concentration of substrate that gives half-maximal velocity.

Among the data in PMC8367640 (Journal of Applied Glycoscience, 2021) are Km values, retold here.

This assay concerns BlAga3. In words: HPAEC-PAD of released products. The conditions noted are these: 50 mM sodium acetate pH 6.0, 45 °C, 20 min. The assay is classed as biochemical, Bifidobacterium longum subsp. longum. In a few lines: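 His-tagged recombinant BlAga3, TALON-purified (50 mM imidazole fraction, desalted). Enzyme in 50 mM sodium acetate pH 6.0 at 45 °C for 20 min: 0.20 μg/mL with 0.1–10 mM α-D-Gal-(1→3)-L-Ara, or 0.79 μg/mL with 1.0–50 mM raffinose. Stopped with 5 % TCA; released sugars quantified by HPAEC-PAD (NaOH/sodium acetate gradient).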

As to `OC[C@H]1O[C@H](O[C@H]2[C@@H](O)COC(O)[C@@H]2O)[C@H](O)[C@@H](O)[C@H]1O` (stereo partly drawn) [GA, α-D-Gal-(1→3)-L-Ara], the Km (0.1–10 mM substrate) was 0.774 ± 0.014 mM.
For `OC[C@H]1O[C@H](OC[C@H]2O[C@H](O[C@]3(CO)O[C@H](CO)[C@@H](O)[C@@H]3O)[C@H](O)[C@@H](O)[C@@H]2O)[C@H](O)[C@@H](O)[C@H]1O` [Raffinose], where the note is “1.0-50 mM substrate”, the Km worked out at 29.5 ± 1 mM.
